Laboratory results from ChEMBL document CHEMBL3414459, “Phenolic thio- and selenosemicarbazones as multi-target drugs” (Eur J Med Chem, 2015).
Active and inactive are the calls of the source. No cut-off for these calls is given here.

What was measured:
[1] = Antioxidant activity assessed as H2O2 scavenging activity at 100 uM incubated for 20 mins by phenol red based assay; format: physicochemical
Procedure, shortened: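 Compound at 100 µM final, or DMSO control, in 0.1 M phosphate buffer pH 7.4 with H2O2 and 0.1 M NaCl, incubated in the dark at 37 °C for 20 min. Phenol red (0.2 mg/mL) and horseradish peroxidase (0.1 mg/mL) added, 15 min at 37 °C. NaOH added, 10 min at rt, A610 read. % reduction = (A_control − A_sample)/A_control × 100.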

SW1573 = assay: Antiproliferative activity against human SW1573 cells after 48 hrs by sulforhodamine B assay; format: functional; conditions: SW1573, 48 h
Procedure, shortened: (§1)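 Exponentially growing cells trypsinized into penicillin/streptomycin medium, >97% viable by trypan blue. Seeded per well: 10,000 (A549, HBL-100, HeLa, SW1573), 15,000 (T-47D), 20,000 (WiDr). Treatment began day 1, DMSO stocks 40 mM, 0.25% DMSO as control, triplicate, 48 h. Cells fixed with cold TCA 60 min at 4 °C, SRB stained, OD492 read, medium background subtracted.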

Saccharomyces bayanus = assay: Un-competitive inhibition of baker's yeast alpha-glucosidase using p-nitrophenyl-alpha-D-glucopyranoside substrate assessed as reduction in p-nitrophenolate formation by Lineweaver-Burk plot
Procedure, shortened: (§2)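 Same α-glucosidase conditions: pH 6.8 phosphate buffer, 25 °C, A400 for p-nitrophenolate, 5% DMSO. Done for inhibitors exceeding 50% inhibition at 500 µM. Rates measured at 5 substrate concentrations from 0.25 to 4.0 K_m, each at a fixed inhibitor concentration, using 2–3 inhibitor concentrations. Lineweaver–Burk double reciprocal plots gave the inhibition mode and constants K_ia (E) and K_ib (ES).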

[2] = Inhibition of baker's yeast alpha-glucosidase using p-nitrophenyl-alpha-D-glucopyranoside substrate assessed as reduction in p-nitrophenolate formation at 500 uM; conditions: Saccharomyces bayanus
Procedure, shortened: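 α-Glucosidase in 0.1 M phosphate buffer pH 6.8 with p-nitrophenyl-α-D-glucopyranoside at K_M (250 µM; K_M 0.25 mM). Inhibitor at 500 µM final or DMSO, DMSO 5% v/v.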

T47D [3] = assay: Potency index, ratio of GI50 for cisplatin to GI50 for compound against human T47D cells after 48 hrs by sulforhodamine B assay; format: functional
[4] = Antiproliferative activity against human HBL100 cells after 48 hrs by sulforhodamine B assay; format: functional; conditions: HBL-100, 48 h; procedure, shortened: as §1
WiDr [5] = assay: Potency index, ratio of GI50 for 5-fluorouracil to GI50 for compound against human WiDr cells after 48 hrs by sulforhodamine B assay; format: functional
WiDr [6] = assay: Potency index, ratio of GI50 for cisplatin to GI50 for compound against human WiDr cells after 48 hrs by sulforhodamine B assay; format: functional
HeLa [7] = assay: Potency index, ratio of GI50 for 5-fluorouracil to GI50 for compound against human HeLa cells after 48 hrs by sulforhodamine B assay; format: functional
[8] = Antioxidant activity assessed as DPPH free radical scavenging activity incubated for 30 mins; format: physicochemical
Procedure, shortened: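 DPPH in HPLC-grade solvent mixed with compound in DMSO at 7 concentrations, or with DMSO alone as control. Kept in the dark at rt for 30 min, then A515 read against a blank. % DPPH remaining = A_sample/A_control × 100, plotted against concentration; EC50 taken from the straight line. Triplicate.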

A549 = assay: Antiproliferative activity against human A549 cells after 48 hrs by sulforhodamine B assay; format: functional; conditions: A549, 48 h; procedure, shortened: as §1
[9] = Inhibition of baker's yeast alpha-glucosidase using p-nitrophenyl-alpha-D-glucopyranoside substrate assessed as inhibition constant for enzyme-substrate-compound binding by measuring reduction in p-nitrophenolate formation; procedure, shortened: as §2
[10] = Antioxidant activity assessed as inhibition of the lipid peroxidation at 0.74 mM incubated for 24 hrs by ferric thiocyanate method; format: physicochemical; conditions: 740 µM
Procedure, shortened: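 Ferric thiocyanate method at 0.74 mM. 10.0 mM DMSO stock combined with methanolic linoleic acid in 0.2 M phosphate buffer pH 7.0. AAPH added, then 24 h at 50 °C in the dark; DMSO served as control. An aliquot was diluted in H2O–DMSO with NH4SCN and FeCl2 in HCl. After 3 min at rt, A546 read. % inhibition relative to control.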

WiDr [11] = assay: Antiproliferative activity against human WiDr cells after 48 hrs by sulforhodamine B assay; format: functional; procedure, shortened: as §1
T47D [12] = assay: Antiproliferative activity against human T47D cells after 48 hrs by sulforhodamine B assay; format: functional; procedure, shortened: as §1
HeLa [13] = assay: Antiproliferative activity against human HeLa cells after 48 hrs by sulforhodamine B assay; format: functional; procedure, shortened: as §1
T47D [14] = assay: Potency index, ratio of GI50 for 5-fluorouracil to GI50 for compound against human T47D cells after 48 hrs by sulforhodamine B assay; format: functional

Oc1ccc(/C=N/NC(=[Se])Nc2cccc3ccccc23)cc1
inhibition (INH) [1]: 53.1% | GI50 (SW1573): 2300 nM | inhibition (Saccharomyces bayanus): Active | inhibition [2]: 100% | RatioGI50 (T47D [3]): 6 | GI50 [4]: 2100 nM | RatioGI50 (WiDr [5]): 21 | RatioGI50 (WiDr [6]): 11 | RatioGI50 (HeLa [7]): 6.5 | EC50 [8]: 21700 nM | GI50 (A549): 1300 nM | Ki [9]: 59000 nM | inhibition (INH) [10]: 23.3% | GI50 (WiDr [11]): 2300 nM | GI50 (T47D [12]): 2500 nM | GI50 (HeLa [13]): 2200 nM | RatioGI50 (T47D [14]): 19
